The record followed here is ChEMBL document CHEMBL3286141 (Bioorg Med Chem, 2014).

Assay [1] can be described thus: (§1) Antiproliferative activity against human pancreatic stellate cells at 5 uM after 24 to 48 hrs by AlamarBlue assay. In kind it is functional. The method, boiled down:
(§2)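 Transformed human PSC seeded at 3×10^3 cells/well in sextuplicate. Next day exposed to compound at the stated single concentration in 1% FBS medium for 24–48 h. Viability read by AlamarBlue fluorescence (ex/em 544/590 nm). Values are the mean of at least three independent experiments.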
(In general: The colour change of resazurin is a common sign of viable cells or microbes.)

Assay [2] can be described thus: (§3) Antiproliferative activity against human pancreatic stellate cells at 10 uM after 24 to 48 hrs by AlamarBlue assay. In kind it is functional. The essentials: as §2
Assay [3] in a line: (§4) Antiproliferative activity against human pancreatic stellate cells at 20 uM after 24 to 48 hrs by AlamarBlue assay. It is filed as functional. The method, boiled down:
as §2

The species entered for assay [4] is Homo sapiens. Described as §1. It is filed as functional. The method, boiled down:
as §2

Assay [5] concerns Mus musculus. As to the kind of experiment: Anti-fibrotic activity in C57BL/6 mouse caerulein-induced chronic pancreatitis model assessed as reduction of stromal fibrosis at 0.5 mg/kg, po administered qd for 6 days per week for 3 weeks using hematoxylin 7211 staining by immunohistochemistry analysis. It is filed as functional, organism-based. On the set-up: dose 0.5 mg/kg.
Assay [6] deals with Mus musculus. As to the kind of experiment: Anti-fibrotic activity in C57BL/6 mouse caerulein-induced chronic pancreatitis model assessed as reduction of tissue edema at 0.5 mg/kg, po administered qd for 6 days per week for 3 weeks using hematoxylin 7211 staining by immunohistochemistry analysis. It is filed as functional, organism-based. On the set-up: dose 0.5 mg/kg.
Assay [7] has as its system Mus musculus. As to the kind of experiment: Anti-fibrotic activity in C57BL/6 mouse caerulein-induced chronic pancreatitis model assessed as reduction of acinar cell damage at 0.5 mg/kg, po administered qd for 6 days per week for 3 weeks using hematoxylin 7211 staining by immunohistochemistry analysis. It is filed as functional, organism-based. On the set-up: dose 0.5 mg/kg.

The subject of assay [8] is Mus musculus. The assay can be described thus: Anti-fibrotic activity in C57BL/6 mouse caerulein-induced chronic pancreatitis model assessed as reduction of fibrosis at 0.5 mg/kg, po administered qd for 6 days per week for 3 weeks using hematoxylin 7211 staining by image analysis. It is filed as functional, organism-based. Details: dose 0.5 mg/kg. The method, boiled down:
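C57BL/6 mice given cerulein 50 μg/kg i.p. hourly for 5 h, 3 d/week for 4 weeks; PBS controls. From week 2, oral gavage at 0.5 mg/kg/d, 6 d/week for 3 weeks, in 0.5% methylcellulose + 0.025% Tween 20. Formalin-fixed paraffin sections (5 μm) stained by IHC for fibronectin with hematoxylin counterstain; percent area of stain quantified by image analysis. n = 10–11 per group.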

Assay [9] can be described thus: Antiproliferative activity against human pancreatic stellate cells after 24 hrs by AlamarBlue assay. In kind it is functional. The method, boiled down: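 Immortalized human PSC (SV40 large T plus telomerase, DMEM/10% FBS) seeded at 3×10^3 cells/well in sextuplicate. Next day switched to 1% FBS with a range of compound concentrations for 24 h. AlamarBlue fluorescence read at 544/590 nm. IC50 taken by nonlinear regression of fluorescence versus log concentration, as mean ± SEM of at least three independent experiments.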

A short description of assay [10]: Induction of apoptosis in human pancreatic stellate cells after 14 hrs by cell death detection ELISAPLUS assay. It is filed as functional. The essentials: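 Transformed human PSC (primary cells immortalised with SV40 large T antigen and telomerase; grown in DMEM, 10% FBS, 37 °C) plated at 8×10^3 per well in triplicate; next day switched to 1% FBS with compound at various doses for 14 h. Cytoplasmic nucleosomes detected by sandwich ELISA, absorbance at 405 nm. EC50 by nonlinear regression against log concentration; at least three independent experiments.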

For assay [11], the species on record is Homo sapiens. Described as §3. In kind it is functional. The essentials:
as §2

The species entered for assay [12] is Homo sapiens. The description is as §4. In kind it is functional. The essentials: as §2

The source made the active and inactive calls. No cut-off for these calls is given here.

Turning to `COc1cc(OC)c2c(=O)cc(-c3ccc(Br)cc3)oc2c1`, testing at 5 µM in assay [1] gave an inhibition of 12%. In assay [2], the inhibition at 10 µM stood at 10%. This compound also gave an inhibition at 20 µM in [3] of 22%.
Regarding `COc1cc(OC)c2c(=O)cc(-c3ccc(OC4CCNCC4)cc3)oc2c1`, the inhibition entry in the assay listed under Homo sapiens [4] is “inactive”. Besides, in [2], testing at 10 µM gave an inhibition of 21%.
The compound `COc1cc(OC)c2c(=O)cc(-c3ccc(OCCN4CCN(C)CC4)cc3)oc2c1` showed an inhibition at 5 µM in [1] of 22%. For the same compound, the inhibition at 10 µM in [2] came out at 42%. Further, the inhibition at 20 µM in [3] amounted to 67%.
`COc1cc(OC)c2c(=O)cc(-c3ccc(OC4CCN(C)CC4)cc3)oc2c1` registered an inhibition at 5 µM in assay [1] of 28%. In addition, in assay [2], the inhibition at 10 µM was 49%.
As to `COc1cc(OC)c2c(=O)cc(-c3ccc(OCCN)cc3)oc2c1`, in [1], the inhibition at 5 µM amounted to 6%. This compound also displayed an inhibition at 10 µM in assay [2] of 35%. Besides, in [3], at 20 µM the inhibition was 70%.
The matching figures for `COc1cc(OC)c2c(=O)cc(-c3ccc(OCCCN(C)C)cc3)oc2c1`: 36%, 59% and 86%.
`COc1cc(OC)c2c(=O)cc(-c3ccc(OCCN4CCCC4)cc3)oc2c1`: in assay [1], the inhibition at 5 µM stood at 48%. Moreover, the inhibition at 10 µM in [2] came to 66%. In addition, the inhibition at 20 µM in assay [3] is 98%.
As for `COc1cc(OC)c2c(=O)cc(-c3ccc(-c4ccc(F)nc4)cc3)oc2c1`, the inhibition result in the assay listed under Homo sapiens [4] is “inactive”. In addition, the inhibition at 10 µM in assay [2] came out at 6%. 20 µM produced 19% inhibition in assay [3].
Compound `CCN(CC)CCOc1ccc(-c2cc(=O)c3c(OC)cc(OC)cc3o2)cc1` registered an inhibition at 5 µM in assay [1] of 33%. In assay [2], this compound displayed an inhibition at 10 µM of 60%. The same compound had an inhibition at 20 µM in assay [3] of 72%.
Consider `O=c1cc(-c2ccc(O)cc2)oc2cc(O)cc(O)c12` [APIGENIN], for which the result in the assay on Mus musculus [5], in the assay on Mus musculus [6], in the assay on Mus musculus [7] and in the assay with Mus musculus [8] was Active. For the same compound, the inhibition at 5 µM in [1] came out at 11%. The compound further yielded an inhibition at 10 µM in [2] of 34%. Also, the inhibition at 20 µM in [3] is 64%. Besides, the IC50 in assay [9] is 18.6 µM. This compound registered a half-maximal effective concentration (EC50) in assay [10] of 24.5 µM.
Turning to `COc1cc(OC)c2c(=O)cc(-c3ccc(OCCN4CCOCC4)cc3)oc2c1`, the inhibition result in the assay filed under Homo sapiens [4], in the assay listed under Homo sapiens [11] and in the assay listed under Homo sapiens [12] was “inactive” each time.
For `COc1cc(OC)c2c(=O)cc(-c3ccc(OCCN4CCCC4=O)cc3)oc2c1`, the inhibition at 5 µM in assay [1] was 7%. This compound also registered an inhibition at 10 µM in assay [2] of 14%. Besides, in assay [3], the inhibition at 20 µM came out at 33%.
Compound `COc1cc(OC)c2c(=O)cc(-c3ccc(NCCN4CCCC4)cc3)oc2c1` displayed an inhibition at 5 µM in assay [1] of 21%. For the same compound, the inhibition at 10 µM in assay [2] turned out to be 51%. Besides, 20 µM produced 80% inhibition in assay [3].
Regarding `COC(=O)[C@@H]1CCCN1CCOc1ccc(-c2cc(=O)c3c(OC)cc(OC)cc3o2)cc1`, 5 µM produced 22% inhibition in assay [1]. In assay [2], testing at 10 µM gave an inhibition of 37%. In assay [3], this compound gave an inhibition at 20 µM of 67%.
With `COc1cc(OC)c2c(=O)cc(-c3ccc(OCC(O)CO)cc3)oc2c1` (centres undefined), the inhibition result in the assay filed under Homo sapiens [4] is “inactive”. At 10 µM the inhibition in assay [2] was 11%. This compound showed an inhibition at 20 µM in [3] of 16%.
Turning to `COc1cc(OC)c2c(=O)cc(-c3ccc(NCCN(C)C)cc3)oc2c1`, the inhibition at 5 µM in assay [1] is 30%. The same compound yielded an inhibition at 10 µM in assay [2] of 60%. In [3], this compound returned an inhibition at 20 µM of 84%.
In assay [1], `COc1cc(OC)c2c(=O)cc(-c3ccc(OCCCN)cc3)oc2c1` had an inhibition at 5 µM of 22%. Further, the inhibition at 10 µM in assay [2] was 39%.
For `COc1cc(OC)c2c(=O)cc(-c3ccc(OCCF)cc3)oc2c1`, the inhibition result in the assay listed under Homo sapiens [4] and in the assay filed under Homo sapiens [11] was “inactive” throughout. Also, at 20 µM the inhibition in assay [3] was 21%.
As to `COc1cc(OC)c2c(=O)cc(-c3ccc(OCC(O)CN4CCCCC4)cc3)oc2c1` (centres undefined), the result with Mus musculus [5], in the assay with Mus musculus [6], in the assay with Mus musculus [7] and with Mus musculus [8] was Active. This compound displayed an inhibition at 5 µM in assay [1] of 34%. The same compound gave an inhibition at 10 µM in assay [2] of 65%. Besides, at 20 µM the inhibition in assay [3] was 95%. The compound further came in with an IC50 in assay [9] of 8 µM. The EC50 in assay [10] was 35.2 µM.
`COc1cc(O)c2c(=O)cc(-c3ccc(OCCN4CCCC4)cc3)oc2c1`: the inhibition result in the assay filed under Homo sapiens [4] is “inactive”. The compound also displayed an inhibition at 10 µM in assay [2] of 39%. Besides, in assay [3], 20 µM produced 99% inhibition.
In turn, `COc1cc(OC)c2c(=O)cc(-c3ccc(OCCN4CCCCC4)cc3)oc2c1` returned an inhibition at 5 µM in assay [1] of 45%. The inhibition at 10 µM in assay [2] is 64%. The compound also had an inhibition at 20 µM in assay [3] of 97%.
In turn, `COc1cc(OC)c2c(=O)cc(-c3ccc(OCC(O)CN4CCCC4)cc3)oc2c1` (centres undefined) registered an inhibition at 5 µM in assay [1] of 21%. The inhibition at 10 µM in [2] was 37%. Also, testing at 20 µM in assay [3] gave an inhibition of 57%.
`COc1cc(OC)c2c(=O)cc(-c3ccc(OCCBr)cc3)oc2c1`: the inhibition entry in the assay filed under Homo sapiens [4] and in the assay filed under Homo sapiens [11] was “inactive” in each case. Testing at 20 µM in assay [3] gave an inhibition of 20%.
Consider `COc1cc(OC)c2c(=O)cc(-c3ccc(OCC4CO4)cc3)oc2c1` (centres undefined), for which the outcome with Mus musculus [5], with Mus musculus [6], in the assay on Mus musculus [7] and in the assay with Mus musculus [8] was Active. In assay [1], this compound displayed an inhibition at 5 µM of 69%. In assay [2], the inhibition at 10 µM came out at 89%. In assay [3], the inhibition at 20 µM amounted to 93%. For the same compound, it took 2.5 µM to reach half-maximal inhibition in assay [9] (IC50). In [10], this compound registered an EC50 of 9.6 µM.
On to `COc1cc(OC)c2c(=O)cc(-c3ccc(O)cc3)oc2c1`, for which the inhibition result in the assay listed under Homo sapiens [4], in the assay filed under Homo sapiens [11] and in the assay filed under Homo sapiens [12] was “inactive” throughout.
For the compound `COc1cc(OC)c2c(=O)cc(-c3ccc(OCC(O)CN(C)C)cc3)oc2c1` (centres undefined), 5 µM produced 42% inhibition in [1]. The compound further registered an inhibition at 10 µM in [2] of 60%. This compound returned an inhibition at 20 µM in [3] of 71%.
`COc1cc(OC)c2c(=O)cc(-c3ccc(OCCN(C)C)cc3)oc2c1` returned an inhibition at 5 µM in assay [1] of 19%. For the same compound, at 10 µM the inhibition in assay [2] was 51%. In assay [3], this compound yielded an inhibition at 20 µM of 65%.
For the compound `O=c1cc(-c2ccc(OCCN3CCCC3)cc2)oc2cc(O)cc(O)c12`, the inhibition at 5 µM in assay [1] came to 2%. In assay [2], testing at 10 µM gave an inhibition of 71%. This compound came in with an inhibition at 20 µM in [3] of 90%.

By inhibition is commonly meant the change of the read-out against control, counted positive when it falls. The IC50 is the concentration that inhibits the measured activity by half. A higher IC50 goes with weaker potency in that assay. Usually EC50 stands for the concentration that produces a half-maximal response. A lower EC50 goes with an effect from little substance.
